PMC3867294 (Biochemical and biophysical research communications, 2013)

Tests used:
[1] = cited from earlier work
[2] = test system: atherosclerosis and plasma cholesterol in mouse models; details: oral and intravenous administration; cited from earlier work
[3] = test system: LPS-mediated inflammation in rats; test: Protocol 2: mR18L one hour post LPS, rat plasma at 6h post LPS; format: in vivo, Sprague-Dawley rats; details: 2.5 mg/kg mR18L one hour post 5 mg/kg LPS
Method in brief: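 Rats got LPS (E. coli 026:B6, 5 mg/kg i.p.), then test compound 2.5 mg/kg one hour later; n=5/group. Plasma was taken at baseline and 6 h. Measures: cholesterol and triglycerides by kit; IL-6 and IL-10 by ELISA; endotoxin by kinetic LAL. PON1 was read as paraoxon-driven 4-nitrophenol release at 405 nm. Tests: paired t-test vs baseline, unpaired vs LPS.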

[4] = test system: endotoxin activity of LPS; test: Endotoxin activity in rat plasma by LAL assay, protocol 1; format: in vivo, Sprague-Dawley rats; details: 2h post 5 mg/kg LPS and 2.5 mg/kg mR18L, n=5-7/group, P<0.05 vs LPS alone
Method in brief: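 Adult male Sprague-Dawley rats (322±8 g) got E. coli 026:B6 LPS at 5 mg/kg i.p. and, one minute later, test compound at 2.5 mg/kg i.p. at a different site. Rats were killed at 2 h and the plasma was frozen. Endotoxin activity was read by kinetic-colorimetric LAL assay, n=5–7/group. Groups were compared by one-way ANOVA with Bonferroni, mean±SEM.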

[5] = test system: LPS-mediated inflammation in rats; format: in vivo; details: n=3 rats/group
iNOS (NOS2) in rat liver = test: iNOS expression in liver tissue by immunoblotting; format: in vivo, Sprague-Dawley rats; details: 2.5 mg/kg mR18L with 5 mg/kg LPS; 2h post LPS; immunoblot, n=6 in LPS groups; P<0.05 vs LPS alone
hepatocytes = details: in-vitro; cited from earlier work
[6] = test system: liver inflammation in endotoxemic rats; test: Liver histology; format: in vivo, Sprague-Dawley rats; details: 2.5 mg/kg mR18L i.p. without LPS; H&E sections; n=3
Method in brief: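 Male Sprague-Dawley rats received test compound 2.5 mg/kg i.p., with or without LPS 5 mg/kg i.p. one minute before, and were killed at 2 h. Liver was formalin-fixed, paraffin-embedded, cut at 5 μm and H&E-stained. A blinded pathologist scored it subjectively. Segmented neutrophils were counted at x40, 30 fields from 10 random portal areas. n=3 control, n=4 LPS groups.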

[7] = test system: LPS-mediated inflammation in rats; test: Protocol 1: plasma cytokines; format: in vivo, Sprague-Dawley rats
[8] = 2.5 mg/kg mR18L i.p. one minute post 5 mg/kg LPS, 2h post LPS, n=5-7 rats/group

Ac-GFRRFLGSWARIYRAFVG-NH2 [mR18L, Ac-G-F-R-R-F-L-G-S-W-A-R-I-Y-R-A-F-V-G-NH2]
lytic properties relative to 18L [1]: substantially reduced lytic properties
atherosclerotic lesion formation [2]: inhibited
plasma cholesterol levels, mainly VLDL [2]: decreased
increase of plasma PON1 activity in LPS-treated rats ([3]; n=5, P<0.05 vs baseline): 15%
LPS-mediated elevation of plasma triglyceride ([3]; n=5 rats/group): reduced
plasma cholesterol ([3]; n=5 rats/group): not affecting
reduction of plasma levels of IL-6 ([3]; n=5 rats/group, vs LPS): 57%
reduction of plasma levels of IL-10 ([3]; n=5 rats/group, vs LPS): 38%
increase of IL-10 to IL-6 ratio ([3]; not shown): 24%
reduction of plasma endotoxin activity ([3]; LAL assay, n=5 rats/group, vs LPS): 30%
endotoxin activity in plasma of LPS-treated rats [4]: significantly reduced
tolerance to mR18L ([5]; 1, 2.5 and 5 mg/kg mR18L i.p. one minute post 5 mg/kg LPS i.p.): All rats demonstrated tolerance
LPS-mediated plasma elevation of TNF-α ([5]; starting at the lowest tested dose of 1 mg/kg mR18L i.p., 5 mg/kg LPS): significantly reduced
LPS-mediated iNOS elevation in liver (iNOS (NOS2) in rat liver): reduced
uptake of atherogenic lipoproteins by hepatocytes (hepatocytes): able to enhance uptake
liver morphology and histology, mR18L alone [6]: normal morphological and histological features without signs of inflammation or tissue damage
LPS-mediated elevation of plasma IL-6 [7, 8]: significantly reduced
LPS-mediated elevation of plasma TNF-α [7, 8]: significantly reduced
plasma anti-inflammatory cytokine IL-10 [7, 8]: without significantly reducing
normal levels of TNF-α, IL-6 and IL-10 in rat plasma, mR18L administered alone ([7]; 2.5 mg/kg mR18L i.p. without LPS, 2h, n=5 rats/control group): no effects
